What was measured:
[1] = tested on: Rattus norvegicus; assay: Dose inducing catalepsy in rats after oral administration; format: functional
Method in brief: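 Oral dose of compound or vehicle; rats tested 120 and 180 min later with forepaws on a horizontal bar (9 mm diameter, 10 cm high). Latency to climb down recorded, 90 s maximum, score averaged over two trials; 20 s mean immobility was the catalepsy criterion. ED20s dose extrapolated by linear regression.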

[2] = tested on: Rattus norvegicus; assay: Dose inhibiting conditioned avoidance response in rats after oral administration; format: functional
Method in brief: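 Each test day, 30 predrug avoidance trials in the morning; in the afternoon, oral compound or vehicle, then 30 more trials starting 120 min later. Predrug and postdrug avoidances compared by repeated-measures ANOVA with Newman-Keuls test; ID50 from linear regression of dose-response data.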

[3] = tested on: Rattus norvegicus; assay: Dose (administered orally) inhibiting spontaneous locomotor behavior in rats; format: functional; conditions: po
Method in brief: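 At the start of the 12 h dark cycle, rats were dosed orally with vehicle or compound and placed at once in unfamiliar activity chambers. Horizontal locomotion recorded over 4 h.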

[4] = biological target: T1, Adrenergic receptor alpha-1 (Rattus norvegicus, UniProt P15823+P23944+P43140); assay: Displacement of [3H]prazosin from Alpha-1 adrenergic receptor in rat brain; format: tissue-based
T1 sequence (P15823 whole entry): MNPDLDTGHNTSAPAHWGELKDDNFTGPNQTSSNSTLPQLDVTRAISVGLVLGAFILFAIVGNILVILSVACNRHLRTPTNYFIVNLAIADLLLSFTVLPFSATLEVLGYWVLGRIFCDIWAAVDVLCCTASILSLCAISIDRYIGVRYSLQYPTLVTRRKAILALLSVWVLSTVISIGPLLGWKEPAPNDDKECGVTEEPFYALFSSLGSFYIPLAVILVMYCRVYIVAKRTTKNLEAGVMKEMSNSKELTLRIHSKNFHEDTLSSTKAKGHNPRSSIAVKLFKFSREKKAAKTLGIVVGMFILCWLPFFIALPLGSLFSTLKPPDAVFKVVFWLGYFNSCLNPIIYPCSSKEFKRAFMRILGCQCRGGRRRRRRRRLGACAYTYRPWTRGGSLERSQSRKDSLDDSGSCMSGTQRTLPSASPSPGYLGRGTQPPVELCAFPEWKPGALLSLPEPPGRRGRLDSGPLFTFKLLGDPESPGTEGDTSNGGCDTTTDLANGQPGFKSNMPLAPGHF
T1 sequence (P23944 whole entry): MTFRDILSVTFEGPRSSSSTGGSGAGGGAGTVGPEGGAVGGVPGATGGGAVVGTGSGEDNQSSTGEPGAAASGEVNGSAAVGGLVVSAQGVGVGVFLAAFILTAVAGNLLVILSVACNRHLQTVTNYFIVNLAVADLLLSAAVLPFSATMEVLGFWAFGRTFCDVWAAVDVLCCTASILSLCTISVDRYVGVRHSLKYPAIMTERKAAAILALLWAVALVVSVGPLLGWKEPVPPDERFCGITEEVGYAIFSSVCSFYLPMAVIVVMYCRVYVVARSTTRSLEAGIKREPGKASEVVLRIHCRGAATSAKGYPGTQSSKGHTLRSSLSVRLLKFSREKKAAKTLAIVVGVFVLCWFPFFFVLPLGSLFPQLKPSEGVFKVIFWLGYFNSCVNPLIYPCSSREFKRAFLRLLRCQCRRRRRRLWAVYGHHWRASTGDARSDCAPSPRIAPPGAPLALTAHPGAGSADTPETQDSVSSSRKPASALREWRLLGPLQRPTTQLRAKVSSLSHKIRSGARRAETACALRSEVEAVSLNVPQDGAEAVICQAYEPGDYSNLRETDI
T1 sequence (P43140 whole entry): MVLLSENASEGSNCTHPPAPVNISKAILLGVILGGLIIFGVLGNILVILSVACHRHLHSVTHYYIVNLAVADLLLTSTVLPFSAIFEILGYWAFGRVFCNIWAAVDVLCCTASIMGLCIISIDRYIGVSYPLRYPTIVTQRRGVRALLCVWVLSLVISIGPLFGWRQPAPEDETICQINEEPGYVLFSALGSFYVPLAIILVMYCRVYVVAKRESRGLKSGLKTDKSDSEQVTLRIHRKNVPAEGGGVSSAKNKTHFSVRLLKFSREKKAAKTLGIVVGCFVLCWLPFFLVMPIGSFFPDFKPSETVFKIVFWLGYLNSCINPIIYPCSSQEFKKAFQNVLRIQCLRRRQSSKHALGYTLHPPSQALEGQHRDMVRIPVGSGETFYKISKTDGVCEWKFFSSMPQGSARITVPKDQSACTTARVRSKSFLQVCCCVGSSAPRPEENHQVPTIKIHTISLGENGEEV

[5] = tested on: Rattus norvegicus; assay: Dose (administered orally) inhibiting amphetamine-induced locomotor behavior in rats; format: functional; conditions: po
[6] = tested on: Rattus norvegicus; assay: Dose (administered orally) inhibiting apomorphine-induced stereotypy in rats; format: functional; conditions: po
Method in brief: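 Rats dosed orally with vehicle or compound and observed in clear cages; apomorphine HCl 0.75 mg/kg sc given 3 h later. Stereotypy rated blind on a 0–4 scale starting 10 min after apomorphine, every 10 min, five ratings in all.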

[7] = biological target: T1, Adrenergic receptor alpha-1; assay: Displacement of [3H]prazosin from rat brain Alpha-1 adrenergic receptor

| Ki [4] | Log Ki [7] | Compound | ED50 [1] | ED50 [2] | ED50 [3] | ED50 [5] | ED50 [6] |
| --- | --- | --- | --- | --- | --- | --- | --- |
| 2.3 nM | -8.63 | Oc1nc2ccc(CCN3CCN(c4nsc5ccccc45)CC3)cc2s1 | > 56 mg/kg | 12.3 mg/kg | 2.7 mg/kg | 2.7 mg/kg | 23.8 mg/kg |
| 4.5 nM | -8.35 | CCN1C(=O)Cc2cc(CCN3CCN(c4nsc5ccccc45)CC3)ccc21 | 10 mg/kg | 1.8 mg/kg | 2.1 mg/kg | 1.1 mg/kg | 4.7 mg/kg |
| 6.5 nM | -8.19 | O=C1Cc2cc(CCN3CCN(c4nsc5ccccc45)CC3)c(F)cc2N1 | 17.8 mg/kg | 9 mg/kg | 3.1 mg/kg | 1 mg/kg | 9.1 mg/kg |
| 4.2 nM | -8.38 | Oc1nc2ccc(CCN3CCN(c4nsc5ccccc45)CC3)cc2o1 | > 32 mg/kg | 17.8 mg/kg | 9.8 mg/kg | 4.2 mg/kg | 21.6 mg/kg |
| 5.1 nM | -8.29 | O=C1Nc2ccc(CCN3CCN(c4nsc5ccccc45)CC3)cc2C12CCCC2 | 32 mg/kg | – | – | 5.8 mg/kg | 9 mg/kg |
| 3 nM | -8.52 | O=C1Cc2cc(CCN3CCN(c4nsc5ccccc45)CC3)ccc2N1 | 18.8 mg/kg | 6.7 mg/kg | 8.5 mg/kg | 1.4 mg/kg | 8.4 mg/kg |
| 2.1 nM | -8.68 | CC1(C)C(=O)Nc2ccc(CCN3CCN(c4nsc5ccccc45)CC3)cc21 | 17.8 mg/kg | 2.6 mg/kg | 10.7 mg/kg | 2.3 mg/kg | 10 mg/kg |
| – | – | CN1CCN(C2=Nc3cc(Cl)ccc3Nc3ccccc32)CC1 [CLOZAPINE] | > 32 mg/kg | > 17.8 mg/kg | 8.18 mg/kg | 12.8 mg/kg | > 32 mg/kg |
| – | – | O=C(CCCN1CCC(O)(c2ccc(Cl)cc2)CC1)c1ccc(F)cc1 [HALOPERIDOL] | 0.79 mg/kg | 0.93 mg/kg | 0.68 mg/kg | 0.14 mg/kg | 0.25 mg/kg |
| – | – | Cc1nc2n(c(=O)c1CCN1CCC(c3noc4cc(F)ccc34)CC1)CCCC2 [RISPERIDONE] | 5.7 mg/kg | 1.6 mg/kg | 1.2 mg/kg | 0.44 mg/kg | 1.8 mg/kg |
| 1.5 nM | -8.83 | O=C1CC2(CCCC2)CC(=O)N1CCCCN1CCN(c2nsc3ccccc23)CC1 [TIOSPIRONE] | 20.1 mg/kg | 11.7 mg/kg | 15.5 mg/kg | 4.8 mg/kg | 18.8 mg/kg |
| 11 nM | -7.98 | O=C1Cc2cc(CCN3CCN(c4nsc5ccccc45)CC3)c(Cl)cc2N1 [ZIPRASIDONE] | 12.1 mg/kg | 2.6 mg/kg | 8.9 mg/kg | 1.5 mg/kg | 2.4 mg/kg |
